# Assay outcomes: PubChem, several laboratories
# The list is not random: actives were taken first. Their share in the collection is about 2.8%.
# PGE2 EP2 inh – EP2 receptor (human) inhibition; P43116; C6 glioma cells expressing human EP2, cAMP TR-FRET; cells stimulated with saturating PGE2; inhibition, % at 25 µM; actives 0.52% (n = 260,000);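 active = percent inhibition above 40 after rounding to a whole number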;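 note: rat C6 glioma host cells with rolipram phosphodiesterase inhibitor present; the protocol text gives 20 µM as final concentration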
# NPY Y1 blocker – NPY-Y1 (human) receptor antagonism; P25929; HEK293-CNG Y1 cells, membrane potential fluorescence; NPY at EC95, then isoproterenol; inhibition, % at 3.6 µM; actives 1% (n = 200,000);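 active = inhibition above the campaign mean inhibition of all tested compounds plus 3 SD, cut at about 20% in these data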;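 note: 0% = DMSO wells given NPY plus isoproterenol and 100% = isoproterenol alone without NPY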
# Target sequence (P25929 whole entry, looked up): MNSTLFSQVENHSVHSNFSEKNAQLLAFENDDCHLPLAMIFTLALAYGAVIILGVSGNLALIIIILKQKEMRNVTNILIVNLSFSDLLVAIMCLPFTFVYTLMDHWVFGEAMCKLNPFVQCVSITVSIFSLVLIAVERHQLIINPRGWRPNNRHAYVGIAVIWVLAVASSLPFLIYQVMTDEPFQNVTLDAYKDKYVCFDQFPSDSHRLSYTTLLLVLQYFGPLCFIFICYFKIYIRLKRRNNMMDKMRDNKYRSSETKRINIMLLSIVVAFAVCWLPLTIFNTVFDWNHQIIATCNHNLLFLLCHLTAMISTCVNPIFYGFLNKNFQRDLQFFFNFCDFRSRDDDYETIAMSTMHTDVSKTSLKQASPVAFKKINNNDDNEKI
#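 Benchmarks – high control isoproterenol alone, low control NPY with isoproterenol · Material – HEK293 Y1/CNG channel cell line · Times – dye 3 h, compound 60 min room temperature, stimulation 45 min · Probe or stimulus – NPY (25 nM), isoproterenol (1 µM), Ro 20-1724 (25 µM) · Evaluation – % inhibition of NPY effect · Signal – fluorescence, membrane potential probe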
# NPY-Y1 PAM-ag – potentiators or agonists of human neuropeptide Y receptor Y1. NPY-Y1 expressing cells, potentiator/agonist activation. P25929. activation, % at 3.6 µM. actives 0.37% (n = 220,000); in the data active = activation above about 33%, passing the limit was not always enough;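 note: cells stimulated with NPY at EC10 then isoproterenol at EC100; 0% = low agonist plus stimulus and 100% = saturating agonist plus stimulus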
# NPY-Y2 PAM-ag – potentiators or agonists of human neuropeptide Y receptor Y2 | P49146 | actives 0.45% (n = 220,000) | cells expressing NPY-Y2, potentiator/agonist read-out | AID 1359 | activation, % at 3.6 µM; in the data active = activation above about 27%;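 note: cells stimulated with NPY near EC25 plus isoproterenol at EC100; 0% = vehicle plus submaximal agonist and 100% = vehicle plus saturating agonist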
# EP2 mod – modulators of human EP2 prostaglandin E2 receptor | P43116 | EP2-expressing cells, cAMP HTRF FRET, PGE2 co-stimulation | induction, % at 25 µM | actives 0.83% (n = 260,000);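 active = compounds whose cAMP rise, as percent of the full-agonist control response, exceeds 60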;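 note: rat C6 glioma line stably carrying human EP2 under a CMV promoter; the protocol text gives 20 µM as final concentration; 100% = response of wells given 1 µM PGE2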
# NPY-Y2 antag – antagonists of human neuropeptide Y receptor Y2. P49146. NPY-Y2 expressing cells, antagonist mode. inhibition, % at 2.7 µM. actives 0.99% (n = 140,000). AID 793; in the data active = inhibition above about 17%;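 note: 0% = vehicle with agonist challenge and 100% = reference antagonist with challenge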
# EP2 confirm – EP2 receptor cAMP induction, counter-screens negative. actives 47% (n = 1,300). AID 1080. calls only at 20 µM (by protocol). C6 glioma EP2 cells, cAMP HTRF induction; plus low (about EC15) PGE2 agonist. shares compounds with EP2 mod;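 active = cAMP induction above 50% in the main assay while under 30% in all four parallel counter assays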;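 note: rat C6 glioma cells stably expressing human EP2 receptor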
# Numbers without * were called inactive; i = inactive; . = not tested or not shown; + = active, no number; ! = not confirmed by another sample.
SMILES,PGE2 EP2 inh,NPY Y1 blocker,NPY-Y1 PAM-ag,NPY-Y2 PAM-ag,EP2 mod,NPY-Y2 antag,EP2 confirm
CCn1c(N2CCC(C(=O)NC3CCN(Cc4ccccc4)CC3)CC2)nc2ccccc21,.,.,.,.,0,.,.
CC[n+]1cn(CCn2c[n+](CC)c3ccc(Cl)cc32)c2cc(Cl)ccc21,6,.,.,.,13,.,.
O=S(=O)(c1cccs1)N1CN(Cc2cccs2)c2nc3ccccc3nc21,13,4,-17,-10,65*,4,i
CCC(C)(C)C(=O)Nc1nnc(Cc2ccc(OC)cc2)s1,2,.,.,.,10,.,.
COc1cccc(CN(Cc2cnn(C)c2C)CC2CCCO2)c1OC (configuration not stated),2,.,.,.,-44,.,.
O=S(=O)(c1ccc(F)c(Cl)c1)N1CCCC1,7,5,-14,-8,68*,4,i
CCCC1=C(C(=O)OCC)C(c2ccco2)C(C#N)=C(N)O1 (configuration not stated),7,-4,6,-13,15,.,.
COc1ccc(-c2cc(C(F)(F)F)n3nc(C(=O)N(C)Cc4ccccc4)cc3n2)cc1OC,5,9,-17,-8,58,.,i
CCOC(=O)c1c(NC(=O)c2ccoc2C)sc(C(=O)N(C)C)c1C,13,0,-23,-16,54,2,i
Cc1ccc(NC(=O)Cn2sc3nc(C)cc(C)c3c2=O)c(Cl)c1,9,.,14,3,-27,.,.
CC(C)c1cc(=O)oc2c3c4c(cc12)CCCN4CCC3,3,-1,-4,0,54,0,+
CCOC(=O)c1c(NC(=O)CSc2nnc(N)s2)sc(C)c1-c1ccc(C)cc1,7,0,-11,4,65*,2,+
Nc1ccccc1N=Nc1c(S(=O)(=O)O)cc2cc(S(=O)(=O)O)cc(O)c2c1O,37,.,.,.,32,.,.
Cc1ccc2[nH]c(=O)c(CN(Cc3cccnc3)C(=O)Nc3ccccc3Cl)cc2c1,6,.,.,.,-31,.,.
CCOP(=O)(OCC)c1nc(/C=C/c2ccccc2)oc1NCc1ccccc1,3,-1,10,2,51,2,i
CN1CC23C=CC(O2)C(C(=O)N2CCC4(CC2)NC(=O)c2cccnc2N4C)C3C1=O (configuration not stated),5,.,.,.,-14,.,.
COc1ccc([C@@H]2CN(C(=O)Cc3ccccc3OC)C[C@H]2C(=O)O)cc1,.,.,.,.,15,.,.
CCn1nnc(NC(=O)c2ccccc2)n1,12,.,.,.,-14,.,.
CCOC(=O)c1c(NC(=O)CN(CC)CC)sc2c1CCN(C(=O)OCC)C2,9,23*,-26,-4,72*,30*,+
Cc1ccc2c3c(cccc13)-c1ccccc1C2=O,5,17,0,4,79*,3,+
COc1cc(/C=C2\SC(=S)N(Nc3ncc(C(F)(F)F)cc3Cl)C2=O)ccc1O,7,4,0,2,66*,8,i
CC(C)Cc1nc2sc3c(=O)[nH]cnc3c2c2c1CCC2,5,-1,3,15,74*,2,i
CC(=O)Nc1sc2c(c1C(c1ccccn1)N1CCCC1)CCCC2 (configuration not stated),3,4,-7,4,20,.,.
COc1ccc(C2=Nn3c(nnc3-c3ccc(OC)cc3)SC2)cc1,5,14,-14,-8,92*,7,+
CCCCNc1nc2c(S(=O)(=O)c3ccccc3)nnn2c2ccccc12,27,5,12,14,69*,.,i
SMILES,PGE2 EP2 inh,NPY Y1 blocker,NPY-Y1 PAM-ag,NPY-Y2 PAM-ag,EP2 mod,NPY-Y2 antag,EP2 confirm
COCCNC(=O)C1CCN(S(=O)(=O)c2ccc(OC)c(C)c2)CC1,6,.,.,.,-3,.,.
Cc1ccc(C)n1-n1c(C)nc2scc(-c3cccs3)c2c1=O,2,-3,0,-1,55,3,i
CCn1c2ccccc2c2cc([N+](=O)[O-])ccc21,4,2,-3,-5,77*,.,+
CSc1nnc(-c2cc3c(s2)-c2ccccc2CC3)o1,10,7,-58,-41,76*,4,+
COc1ccccc1-c1noc(-c2cc(OC)c(OC)c(OC)c2)n1,6,3,26,1,6,1,.
CCOC(=O)CCN(Cc1sccc1C)S(=O)(=O)c1ccc(F)cc1,2,4,-2,-11,81*,12,i
Cc1ccccc1/C=N/Nc1nc2ccccc2[nH]1,20,12,-34,-23,-95,.,.
O=C(Nc1ccccc1N1CCCCC1)c1cnccn1,5,13,-23,2,66*,.,+
O=S1(=O)CCN(Cc2cccc(Cl)c2)CC1,8,-6,-1,-7,86*,2,i
CN(Cc1cc(Br)cc(Br)c1O)Cc1c(O)ccc2ccccc12,35,.,.,.,62*,.,i
CCOC(=O)c1c(NC(=O)COC(=O)Cn2cnc3ccccc32)sc2c1CCC(C)C2 (configuration not stated),8,5,-2,-5,62*,7,i
COc1ccc2cc(C)c3nnc(SCC(=O)NNC(C)=O)n3c2c1,11,.,.,.,-12,.,.
COc1cccc(-n2c(SCC(=O)N3CCCC3)nnc2-c2ccoc2C)c1,9,.,.,.,12,.,.
Cc1sc(NC(=O)CN2CCOCC2)c(C(=O)c2ccccc2)c1C,1,3,-2,-6,69*,3,i
CCOc1ccccc1C(=O)Nc1ccccc1O,11,-3,-6,7,-8,0,.
O=c1[nH]c2ccc(Cl)cc2c(-c2ccccc2)c1N1CCOCC1,5,7,-17,-4,69*,1,i
Cc1ccc2[nH]c(=O)c(C(c3nnnn3Cc3ccccc3)N3CCN4CCCC4C3)cc2c1 (configuration not stated),10,.,.,.,9,.,.
Cc1ccc(C(C)C)c(OCCN(C)C)c1,11,-2,-3,-22,-8,6,.
COc1cccc(Cn2c3cc(C)sc3c3cnn(CCC(N)=O)c(=O)c32)c1,.,.,.,.,-2,.,.
CCOP(=O)(OCC)c1nc(-c2cccc3ccccc23)oc1NCc1ccccc1,2,5,-15,2,77*,2,+
Cc1nnc2nc(-c3ccc(NC(=O)C4CC(=O)N(C)C4)cc3)cn2c1C (configuration not stated),.,.,.,.,-1,.,.
Cc1noc(C)c1CSc1nc2ccccc2c(=O)n1-c1ccc(Cl)cc1,8,28*,10,-5,71*,32*,+
Cc1cc(C)n(CCOc2ccc(Cl)cc2Cl)n1,5,-8,-6,-3,73*,0,+
CCOC(=O)C1CCCN(Cc2ccccc2OCC)C1 (configuration not stated),2,0,-1,-10,48,4,.
Cc1ccn2c(Nc3ccccc3C)c(-c3ccccn3)nc2c1,14,-3,41*,30*,66*,.,i
